Measured values as given in ChEMBL document CHEMBL1938239, “Novel analgesic/anti-inflammatory agents: diarylpyrrole acetic esters endowed with nitric oxide releasing properties” (J Med Chem, 2011).
Calls of active or inactive are those of the source. No cut-off for these calls is given here.

Experiments:
J774 = assay: Selectivity ratio of IC50 for COX1 in mouse J774 cells to IC50 for COX2 in mouse J774 cells; type: cell-based
Method in brief: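 Ratio of J774 IC50s, COX-1 over COX-2. For COX-1, cells were pretreated with compound for 15 min, then given 15 μM arachidonic acid for 30 min at 37 °C. For COX-2, cells received E. coli LPS 10 μg/mL for 24 h with compound at 0.01–10 μM. PGE2 was measured by RIA in triplicate wells over three experiments. IC50 came from a sigmoidal fit.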

Aorta [1] = assay: Vasorelaxation activity against KCl-induced contraction in isolated Wistar rat thoracic endothelium-denulated aortic rings in the presence of guanylate cyclase inhibitor ODQ; type: functional, tissue-based
Method in brief: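 Thoracic aortic rings from male Wistar rats (250–350 g), endothelium removed by rubbing; rings relaxing ≥10% to ACh 10 μM on KCl 30 mM tone were discarded. ODQ 1 μM was incubated, then rings were contracted with KCl 30 mM and given 3-fold increasing concentrations of 1 nM–10 μM.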

Aorta [2] = assay: Vasorelaxation activity against KCl-induced contraction in isolated Wistar rat thoracic endothelium-denulated aortic rings; type: functional, tissue-based
Method in brief: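 Endothelium-denuded thoracic aortic rings from male Wistar rats (250−350 g); denudation confirmed by <10% relaxation to 10 μM ACh. Rings precontracted with 30 mM KCl; compound added at 3-fold increasing concentrations, 1 nM to 10 μM. Isometric tension recorded. Emax given as % of KCl tone; pIC50 derived. Mean ± standard error of 6−10 experiments; repeated with 1 μM ODQ.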

[3] = molecular target: T1, Prostaglandin G/H synthase 1 (Mus musculus) (UniProt P22437); assay: Inhibition of COX-1-mediated PGE2 production in arachidonic acid-stimulated mouse J774 cells at 10 uM incubated for 15 mins prior to arachidonic acid-challenge by radioimmunoassay; type: cell-based
T1 sequence (whole entry): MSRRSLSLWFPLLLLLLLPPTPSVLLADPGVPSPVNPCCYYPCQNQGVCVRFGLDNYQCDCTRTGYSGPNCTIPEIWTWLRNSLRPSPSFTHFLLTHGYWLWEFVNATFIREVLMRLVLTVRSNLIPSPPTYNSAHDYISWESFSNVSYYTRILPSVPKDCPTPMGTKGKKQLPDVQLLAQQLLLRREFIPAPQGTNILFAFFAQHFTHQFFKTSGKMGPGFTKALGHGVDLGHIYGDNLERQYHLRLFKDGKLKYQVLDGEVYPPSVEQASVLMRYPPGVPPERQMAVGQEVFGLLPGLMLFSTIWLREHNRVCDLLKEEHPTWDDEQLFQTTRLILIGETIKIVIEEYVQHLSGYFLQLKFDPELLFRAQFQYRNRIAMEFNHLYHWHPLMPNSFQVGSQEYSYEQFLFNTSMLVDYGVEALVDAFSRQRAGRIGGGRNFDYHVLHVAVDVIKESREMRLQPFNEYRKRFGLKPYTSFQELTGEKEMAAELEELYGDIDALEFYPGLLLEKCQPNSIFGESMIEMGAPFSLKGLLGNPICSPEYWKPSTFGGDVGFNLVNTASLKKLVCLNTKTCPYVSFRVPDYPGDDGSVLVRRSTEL
Method in brief: (§1)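 J774 murine macrophages grown in DMEM with 10% FBS and allowed to adhere for 2 h at 37 °C. Where inhibition exceeded 50%, 0.01–1 μM was also tested. Supernatant PGE2 was measured by RIA as % inhibition versus control, in triplicate wells over three experiments. IC50 came from a sigmoidal variable-slope fit.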

[4] = molecular target: T2, Prostaglandin G/H synthase 1 (Mus musculus, UniProt P22437); assay: Inhibition of COX-1-mediated PGE2 production in arachidonic acid-stimulated mouse J774 cells incubated for 15 mins prior to arachidonic acid-challenge by radioimmunoassay; type: cell-based
T2 sequence (P22437 whole entry): T1 sequence (whole entry)
Method in brief: as §1, with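 “2 h at 37 °C. Cells were pretreated with compound at 10 μM for 15 min, then given 15 μM arachidonic acid for 30 min at 37” for “2 h at 37”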

[5] = molecular target: T1, Prostaglandin G/H synthase 1 (Mus musculus); assay: Inhibition of COX-1-mediated PGE2 production in arachidonic acid-stimulated mouse J774 cells at 1 uM incubated for 15 mins prior to arachidonic acid-challenge by radioimmunoassay; type: cell-based; method in brief: as §1
[6] = molecular target: T1, Prostaglandin G/H synthase 1 (Mus musculus); assay: Inhibition of COX-1-mediated PGE2 production in arachidonic acid-stimulated mouse J774 cells at 0.1 uM incubated for 15 mins prior to arachidonic acid-challenge by radioimmunoassay; type: cell-based; method in brief: as §1
[7] = molecular target: T3, Prostaglandin G/H synthase 2 (Mus musculus, UniProt Q05769); assay: Inhibition of COX-2-mediated PGE2 production in LPS-stimulated mouse J774 cells after 24 hrs by radioimmunoassay; type: cell-based
T3 sequence (Q05769 whole entry): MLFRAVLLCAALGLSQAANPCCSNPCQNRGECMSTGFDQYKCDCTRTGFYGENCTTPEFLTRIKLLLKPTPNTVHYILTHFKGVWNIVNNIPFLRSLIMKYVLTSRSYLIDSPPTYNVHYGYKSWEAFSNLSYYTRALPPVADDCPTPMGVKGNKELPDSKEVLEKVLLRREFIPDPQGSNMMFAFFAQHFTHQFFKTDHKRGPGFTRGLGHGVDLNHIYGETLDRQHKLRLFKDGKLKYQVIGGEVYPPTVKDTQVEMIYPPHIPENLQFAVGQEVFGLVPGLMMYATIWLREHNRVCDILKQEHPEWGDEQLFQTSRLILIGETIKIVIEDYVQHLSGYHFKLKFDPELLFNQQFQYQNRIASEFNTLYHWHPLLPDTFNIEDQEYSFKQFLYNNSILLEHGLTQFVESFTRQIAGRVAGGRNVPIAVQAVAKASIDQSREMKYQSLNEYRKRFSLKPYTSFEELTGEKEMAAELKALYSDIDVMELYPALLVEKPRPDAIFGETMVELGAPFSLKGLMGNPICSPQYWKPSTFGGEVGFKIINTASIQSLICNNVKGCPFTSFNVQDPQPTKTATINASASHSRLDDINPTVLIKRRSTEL

[8] = molecular target: T4, Prostaglandin G/H synthase 2 (Mus musculus) (UniProt Q05769); assay: Inhibition of COX-2-mediated PGE2 production in LPS-stimulated mouse J774 cells at 0.001 uM after 24 hrs by radioimmunoassay; type: cell-based
T4 sequence (whole entry): T3 sequence (Q05769 whole entry)

Rattus norvegicus [9] = assay: Antiinflammatory activity against carrageenan-induced paw edema in Sprague-Dawley rat assessed as paw weight at 40 mg/kg, po administered 4 hrs post challenge measured after 120 mins (reference value: 63.2+/-3.3 g); type: functional
Rattus norvegicus [10] = assay: Antiinflammatory activity against carrageenan-induced paw edema in Sprague-Dawley rat assessed as paw weight at 20 mg/kg, po administered 4 hrs post challenge measured after 120 mins (reference value: 62.5+/-3.1 g); type: functional
Rattus norvegicus [11] = assay: Antiinflammatory activity against carrageenan-induced edema in Sprague-Dawley rat assessed as right hind paw volume at 40 mg/kg, po administered 4 hrs post challenge measured after 60 mins; type: functional
Method in brief: (§2)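 Rats received intraplantar carrageenan. Right hind paw volume was measured 4 h after the carrageenan injection and compared with saline/carrageenan-treated controls. Oral dosing in CMC vehicle; volume recorded at 60 min after treatment.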

Rattus norvegicus [12] = assay: Antiinflammatory activity against carrageenan-induced paw edema in Sprague-Dawley rat assessed as paw weight at 20 mg/kg, po administered 4 hrs post challenge measured after 30 mins (reference value: 62.5+/-3.1 g); type: functional
Mus musculus = assay: Analgesic activity in Swiss albino mouse abdominal constriction model assessed as reduction in acetic acid-induced writhing response for 10 mins at 20 to 40 mg/kg, po administered 30 mins prior to acetic acid-challenge measured after 5 mins relative to vehicle-treated control; type: functional, organism-based; conditions: Abdomen
Method in brief: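 Male Swiss albino mice (23−25 g); 0.6% acetic acid (10 mL/kg) injected ip. Stretching movements counted for 10 min, starting 5 min after administration. Oral doses in carboxymethylcellulose (CMC) vehicle, compared with vehicle-treated mice.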

Rattus norvegicus [13] = assay: Antiinflammatory activity against carrageenan-induced paw edema in Sprague-Dawley rat assessed as paw weight at 40 mg/kg, po administered 4 hrs post challenge measured after 30 mins (reference value: 63.2+/-3.3 g); type: functional
Rattus norvegicus [14] = assay: Antiinflammatory activity against carrageenan-induced paw edema in Sprague-Dawley rat assessed as paw weight at 20 mg/kg, po administered 4 hrs post challenge measured after 60 mins (reference value: 62.5+/-3.1 g); type: functional
Rattus norvegicus [15] = assay: Antiinflammatory activity against carrageenan-induced edema in Sprague-Dawley rat assessed as right hind paw volume at 20 mg/kg, po administered 4 hrs post challenge measured after 60 mins; type: functional; method in brief: as §2
Rattus norvegicus [16] = assay: Antiinflammatory activity against carrageenan-induced paw edema in Sprague-Dawley rat assessed as paw weight at 40 mg/kg, po administered 4 hrs post challenge measured after 60 mins (reference value: 63.2+/-3.3 g); type: functional

| inhibition [3] [%] | IC50 [4] [nM] | Compound | Ratio IC50 (J774) | Activity (Aorta [1]) | IC50 (Aorta [2]) [nM] | Emax (Aorta [2]) [%] | IC50 [7] [nM] | other results |
| --- | --- | --- | --- | --- | --- | --- | --- | --- |
| 0 | > 10000 | Cc1c(CC(=O)O)cc(-c2ccc(S(C)(=O)=O)cc2)n1-c1ccccc1 | > 10 | – | – | – | – | – |
| 36 | > 10000 | CSc1ccc(-n2c(-c3ccc(S(C)(=O)=O)cc3)cc(CC(=O)OCCCO)c2C)cc1 | > 38.5 | – | – | – | – | – |
| 0 | > 10000 | Cc1c(CC(=O)OCCCO)cc(-c2ccc(S(C)(=O)=O)cc2)n1-c1ccc(F)cc1 | > 179 | – | – | – | 56 | – |
| 27 | > 10000 | COc1ccc(-n2c(-c3ccc(S(C)(=O)=O)cc3)cc(CC(=O)OCCCO)c2C)cc1 | > 14.3 | – | – | – | – | – |
| 45 | > 10000 | CSc1ccc(-n2c(-c3ccc(S(C)(=O)=O)cc3)cc(CC(=O)O)c2C)cc1 | > 769 | – | – | – | 13 | – |
| 21 | > 10000 | Cc1c(CC(=O)OCCO)cc(-c2ccc(S(C)(=O)=O)cc2)n1-c1ccc(F)cc1 | > 256 | – | – | – | 39 | – |
| 5 | > 10000 | COc1ccc(-n2c(-c3ccc(S(C)(=O)=O)cc3)cc(CC(=O)OCCO)c2C)cc1 | > 9.1 | – | – | – | – | – |
| 22 | > 10000 | Cc1c(CC(=O)OCCO)cc(-c2ccc(S(C)(=O)=O)cc2)n1-c1ccccc1 | > 104 | – | – | – | 96 | – |
| 62 | 3180 | CSc1ccc(-n2c(-c3ccc(S(C)(=O)=O)cc3)cc(CC(=O)OCCO)c2C)cc1 | 37.4 | – | – | – | – | inhibition [5]: 40%; inhibition [6]: 11% |
| – | > 10000 | Cc1c(CC(=O)O)cc(-c2ccc(S(C)(=O)=O)cc2)n1-c1ccc(F)cc1 | > 20 | – | – | – | 500 | – |

The remaining lines, values behind:

| Compound | inhibition [3] [%] | IC50 [4] [nM] | Ratio IC50 (J774) | Activity (Aorta [1]) | IC50 (Aorta [2]) [nM] | Emax (Aorta [2]) [%] | IC50 [7] [nM] | other results |
| --- | --- | --- | --- | --- | --- | --- | --- | --- |
| CSc1ccc(-n2c(-c3ccc(S(C)(=O)=O)cc3)cc(CC(=O)OCCCO[N+](=O)[O-])c2C)cc1 | 0 | > 10000 | > 370 | inactive | > 10000 | – | – | – |
| COc1ccc(-n2c(-c3ccc(S(C)(=O)=O)cc3)cc(CC(=O)OCCO[N+](=O)[O-])c2C)cc1 | 55 | 6400 | 37.6 | inactive | 178 | – | – | inhibition [5]: 30%; inhibition [6]: 12% |
| O=[N+]([O-])OCC(CO[N+](=O)[O-])O[N+](=O)[O-] [NITROGLYCERIN] | – | – | – | – | 126 | 73 | – | – |
| Cc1c(CC(=O)OCCO[N+](=O)[O-])cc(-c2ccc(S(C)(=O)=O)cc2)n1-c1ccc(F)cc1 | 0 | > 10000 | > 345 | inactive | 3390 | – | 29 | – |
| COc1ccc(-n2c(-c3ccc(S(C)(=O)=O)cc3)cc(CC(=O)OCCCO[N+](=O)[O-])c2C)cc1 | – | > 10000 | > 4170 | inactive | > 10000 | – | 2.4 | inhibition [5]: 0%; inhibition [8]: 39% |
| Cc1c(CC(=O)OCCCO[N+](=O)[O-])cc(-c2ccc(S(C)(=O)=O)cc2)n1-c1cccc(F)c1 | 75 | 1100 | 151 | inactive | > 10000 | 39 | 7.3 | Activity (Rattus norvegicus [9]): 36.8 g; inhibition [5]: 50%; Activity (Rattus norvegicus [10]): 40.7 g; Activity (Rattus norvegicus [11]): 1.96 mL; Activity (Rattus norvegicus [12]): 43.2 g; Activity (Mus musculus): inactive; inhibition [6]: 20%; Activity (Rattus norvegicus [13]): 45.5 g; Activity (Rattus norvegicus [14]): 45.1 g; Activity (Rattus norvegicus [15]): 2.05 mL; Activity (Rattus norvegicus [16]): 44.9 g |
| Cc1c(CC(=O)OCCCO[N+](=O)[O-])cc(-c2ccc(S(C)(=O)=O)cc2)n1-c1ccc(F)cc1 | 28 | > 10000 | > 269 | inactive | > 10000 | 41 | 37.2 | – |
| CSc1ccc(-n2c(-c3ccc(S(C)(=O)=O)cc3)cc(CC(=O)OCCO[N+](=O)[O-])c2C)cc1 | 0 | > 10000 | > 588 | inactive | 457 | 65 | 17 | – |
| Cc1c(CC(=O)OCCO[N+](=O)[O-])cc(-c2ccc(S(C)(=O)=O)cc2)n1-c1ccccc1 | 19 | > 10000 | > 233 | inactive | 1740 | 65 | – | – |
| Cc1c(CC(=O)OCCCO[N+](=O)[O-])cc(-c2ccc(S(C)(=O)=O)cc2)n1-c1ccccc1 | 27 | > 10000 | > 238 | inactive | > 10000 | 44 | 42 | – |
